Inconclusive results are not listed.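 Rule for the calls, unless noted: active = RAM network inhibition above 8.4% in each of two replicates, 3 SD over the compound average; inconclusive = above 8.4% inhibition in only one replicate; inactive = 8.4% inhibition or less in each replicate.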
Key:
[1] = OD615 S. cerevisiae growth inhibition, permissive medium, pilot counter-assay, permissive growth control for S. cerevisiae lifespan shortening project (AID 705;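 active = growth inhibition above 25% in both replicates, a cutoff set 3 SD above the mean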); settings: OD615, 24 h, at 10 µM, active compounds read high
Procedure, shortened: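 System: S. cerevisiae with engineered DeaD lifespan system. Medium: SC raffinose/galactose permissive medium. Doses: single compound dose of 10 µM, 0.25% DMSO final. Schedule: 24 h exposure, 30 °C. Measured by: OD615 turbidity read. Read-out: growth inhibition.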

[2] = Restrictive medium S. cerevisiae growth inhibition, OD615, pilot screen of yeast lifespan reduction project, restrictive growth control (AID 706;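 active = growth inhibition above a set limit, 3 SD over mean compound inhibition, in both replicates, cut at about 43% in these data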;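 note: modified DeaD lifespan yeast strain shifted to restrictive glucose medium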); settings: OD615, 48 h, at 10 µM, active compounds read high
Procedure, shortened: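 Assay system – genetically modified Saccharomyces cerevisiae, DeaD replicative lifespan assay strain · Medium – CSMM-D glucose medium · Doses – 10 µM compound, 0.25% DMSO · Times – 4 h pre-incubation, 48 h exposure at 30 °C · Signal – optical density at 615 nm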

[3] = viability gain of MRP-1-high H69AR cells under doxorubicin, pilot screen, MRP-1 activator project, CellTiter-Glo, duplicate (AID 807;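 active = viability increase at or above a cutoff of the median across tested compounds plus 3 SD, cut at about 8.5% in these data, passing the limit was not always enough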;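 note: compound pretreatment 18-22 h then 72 h combined with doxorubicin; 0% = doxorubicin alone and 100% = vehicle without doxorubicin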); settings: H69AR viability with doxorubicin, CellTiter-Glo luminescence; at 10 µM; active compounds read high
[4] = growth suppression of beta-catenin knockout HCT116, pilot screen, human colon tumor cells (AID 823;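 active = cell viability at or below a set limit in both duplicate runs, the limit being the all-compound median minus 4 SD, cut at about 23% in these data, passing the limit was not always enough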;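 note: 0% = wells killed by 20 µM Hyamine and 100% = untreated DMSO cell wells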); settings: CellTiter-Glo, 60 h, at 10 µM, active compounds read low
[5] = growth suppression of PTEN-deleted HCT116, pilot screen, cell-based, HCT116 clonal line, CellTiter-Glo (AID 824;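 active = viability at or below 27.92% in each of two runs, the all-compound median minus 4 SD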;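 note: 0% = 20 µM Hyamine control and 100% = vehicle cell control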); settings: 60 h, at 10 µM, active compounds read low
[6] = inhibitors of the yeast RAM network, pilot screen, dse1pr::URA3 reporter, 5-FOA selection (AID 869;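 active = inhibition over a set limit, the all-compound mean plus 3 SD, in both replicate runs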;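 note: 0% = DMSO wells with no growth and 100% = 10 µM 1-NA-PP1 with full growth; RAM network block rescues cells from 5-FOA so hits raise OD615 growth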); settings: S. cerevisiae dse1pr::URA3 5-FOA growth, OD615, 2 d; at 10 µM; active compounds read high; strain carries analog-sensitive mutant Cbk1 kinase
[7] = RAM signaling pathway blockade in yeast – S. cerevisiae, Pdr1DBD-CYC8 efflux-inhibited sensitized strain, primary screen (AID 1298);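 note: 0% = DMSO untreated cells without growth and 100% = 10 µM 1-NA-PP1 full growth; higher means more yeast growth rescued from 5-FOA killing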; settings: S. cerevisiae cbk1-as DSE1-URA3 strain, 5-FOA growth OD615, 2 d; at 50 µM; active compounds read high

Cc1ccc(SCC(=O)NCC(C)C)cc1
inactive: growth inhibition [1] -0.86% | growth inhibition [2] 6.93% | viability increase [3] 0.66% | viability [4] 97.1% | viability [5] 102% | inhibition [6] 0.42% | RAM network inhibition [7] 0.68%

CN1/C(=C/C=N/n2cnnc2)C(C)(C)c2ccccc21
inactive: growth inhibition [1] -6.3% | growth inhibition [2] -17.9% | viability increase [3] -0.78% | viability [4] 98% | viability [5] 93.2% | inhibition [6] 0.465% | RAM network inhibition [7] 3.01%

COC(=O)C(C(=O)OC)=C(/C=C/N(C)C)N(C)C
inactive: growth inhibition [1] -16.7% | growth inhibition [2] -1.41% | viability increase [3] -0.39% | viability [4] 99.2% | viability [5] 101% | inhibition [6] 1.26% | RAM network inhibition [7] 2.7%

COc1cc2c(cc1OC)CN(C(=O)C(C)(C)C)CC2
inactive: growth inhibition [1] -8.97% | growth inhibition [2] -7.4% | viability increase [3] 0.45% | viability [4] 105% | viability [5] 96.7% | inhibition [6] -0.13% | RAM network inhibition [7] -0.98%

CC1Oc2ccccc2C=C1C1/C(=C(/O)c2ccccc2)C(=O)C(=O)N1CCCN(C)C (configuration not stated)
inactive: growth inhibition [1] -3.27% | growth inhibition [2] 2.81% | viability increase [3] -2.78% | viability [4] 95.6% | viability [5] 97% | inhibition [6] -0.25% | RAM network inhibition [7] 0.77%

CCCCn1cc(C(C)(C)C)c(C#N)c1NC(C)=O
inactive: growth inhibition [1] -21.7% | growth inhibition [2] -4.88% | viability increase [3] -1.24% | viability [4] 97.8% | viability [5] 98.8% | inhibition [6] 1.43% | RAM network inhibition [7] 5.33%

COc1ccc(C(=O)NCC(c2cccnc2)N2CCN(c3ccccc3OC)CC2)cc1OC (configuration not stated)
inactive: growth inhibition [1] -7.95% | growth inhibition [2] -2.41% | viability increase [3] -3.05% | viability [4] 89.4% | viability [5] 91% | inhibition [6] 1.16% | RAM network inhibition [7] 2.21%

COc1cccc(C2CC(c3ccccc3OC)n3ncnc3N2)c1 (configuration not stated)
inactive: growth inhibition [1] -4.81% | growth inhibition [2] 8.07% | viability increase [3] -5.2% | viability [4] 90.1% | viability [5] 71.2% | inhibition [6] 0.455% | RAM network inhibition [7] -0.26%

CN(C)CCCCCNCCCNC(=O)/C=N\O
inactive: growth inhibition [1] -2.17% | growth inhibition [2] 3.62% | viability increase [3] 0.12% | viability [4] 98.3% | viability [5] 103% | inhibition [6] 3.2% | RAM network inhibition [7] 1.4%

CCc1c(C(C)O)oc2ccc3c(C)cc(=O)oc3c12 (configuration not stated)
inactive: growth inhibition [1] -9.42% | growth inhibition [2] 2.23% | viability increase [3] -3.86% | viability [4] 84.3% | viability [5] 82.2% | inhibition [6] 1.06% | RAM network inhibition [7] 6.56%

CC(=O)c1cccc(NC(=O)c2c(F)c(F)c(F)c(F)c2F)c1
inactive: growth inhibition [1] -4.19% | growth inhibition [2] 6.79% | viability increase [3] -7.13% | viability [4] 95% | viability [5] 88.4% | inhibition [6] 1.01% | RAM network inhibition [7] -0.87%

CC(=O)NC1(c2ccccc2)CCN(Cc2nnnn2C(C)(C)C)CC1
inactive: growth inhibition [1] -11.8% | growth inhibition [2] -17.9% | viability increase [3] -0.8% | viability [4] 102% | viability [5] 96% | inhibition [6] 3.53% | RAM network inhibition [7] 1.62%

O=C(C1CCN(S(=O)(=O)c2cccc3cccnc23)CC1)N1CCN(C2CCCC2)CC1
inactive: growth inhibition [1] -9.46% | growth inhibition [2] 7.92% | viability increase [3] -1.82% | viability [4] 94.3% | viability [5] 99.2% | inhibition [6] 0.96% | RAM network inhibition [7] 0.11%

CCn1cc(Br)c(C(=O)Nc2ccc(F)c(Cl)c2)n1
inactive: growth inhibition [1] 0.5% | growth inhibition [2] -5.7% | viability increase [3] -3.96% | viability [4] 84.1% | viability [5] 80.6% | inhibition [6] -0.565% | RAM network inhibition [7] -0.16%

CCn1cc(C2=NC(c3ccccc3)CO2)c2ccccc21 (configuration not stated)
inactive: growth inhibition [1] -11% | growth inhibition [2] -8.14% | viability increase [3] -4.95% | viability [4] 91.6% | viability [5] 83.3% | inhibition [6] 1.46% | RAM network inhibition [7] 0.69%

Cc1ccc2c(c1)c1c(n2CC(O)CNC(CO)(CO)CO)CCCC1 (configuration not stated)
inactive: growth inhibition [1] -2.98% | growth inhibition [2] -11.3% | viability increase [3] -1.14% | viability [4] 94.9% | viability [5] 90.8% | inhibition [6] 0.175% | RAM network inhibition [7] -0.57%

c1ccc(-c2nnn(C34CC5CC(CC(C5)C3)C4)n2)cc1
inactive: growth inhibition [1] -4.34% | growth inhibition [2] -0.125% | viability increase [3] 0.19% | viability [4] 90.8% | viability [5] 84.9% | inhibition [6] 0.215% | RAM network inhibition [7] 5.67%

Cc1cc(C)cc(N(CC(=O)NC2CC3CCC2C3)S(C)(=O)=O)c1 (configuration not stated)
inactive: growth inhibition [1] -11.4% | growth inhibition [2] -10.6% | viability increase [3] -0.31% | viability [4] 90.4% | viability [5] 88% | inhibition [6] -0.04% | RAM network inhibition [7] 2.79%

Cc1occc1C(=O)NC1CCCCCC1
inactive: growth inhibition [1] -17.9% | growth inhibition [2] -9.95% | viability increase [3] -0.64% | viability [4] 95.5% | viability [5] 96.6% | inhibition [6] -0.355% | RAM network inhibition [7] -0.22%

O=C(CN1CC(c2ccccc2)CC1=O)Nc1ccc2c(c1)OCO2 (configuration not stated)
inactive: growth inhibition [1] -7.38% | growth inhibition [2] 0.29% | viability increase [3] -1.16% | viability [4] 98% | viability [5] 101% | inhibition [6] 0.205% | RAM network inhibition [7] 1.31%

COc1ccc(CCNc2nc(=O)[nH]nc2C)cc1OC
inactive: growth inhibition [1] -14.6% | growth inhibition [2] -16.5% | viability increase [3] -1.65% | viability [4] 96% | viability [5] 96.5% | inhibition [6] 2.62% | RAM network inhibition [7] 0.16%

COc1cc(C(=O)Nc2ccc(N(C)C)cc2)cc(OC)c1OC
inactive: growth inhibition [1] -13.9% | growth inhibition [2] -11.7% | viability increase [3] -5.23% | viability [4] 82.2% | viability [5] 82.9% | inhibition [6] 1.14% | RAM network inhibition [7] 2.49%

CC1CCCCC1NC(=O)c1nnc(Cc2ccc(Cl)cc2)o1 (configuration not stated)
inactive: growth inhibition [1] -9.84% | growth inhibition [2] -0.745% | viability increase [3] 3.87% | viability [4] 104% | viability [5] 90.8% | inhibition [6] 1.07% | RAM network inhibition [7] 9.76%

CCn1c(=O)cc(N2CCC3(CC2)OCCO3)[nH]c1=O
inactive: growth inhibition [1] -15.1% | growth inhibition [2] -8.98% | viability increase [3] 0.57% | viability [4] 96.8% | viability [5] 93.2% | inhibition [6] 1.01% | RAM network inhibition [7] 1.74%

COc1ccc(C2CC(=O)N3CN(c4ccc(C)c(Cl)c4)CSC3=C2C#N)cc1OC (configuration not stated)
inactive: growth inhibition [1] 2.02% | growth inhibition [2] 21.1% | viability increase [3] -4.27% | viability [4] 85.7% | viability [5] 93.6% | inhibition [6] 0.435% | RAM network inhibition [7] -1.09%

Cc1cccc(OCc2nnc(SCC(=O)NCCc3ccccc3)o2)c1
inactive: growth inhibition [1] -3.83% | growth inhibition [2] -15.6% | viability increase [3] -1.67% | viability [4] 98% | viability [5] 95.2% | inhibition [6] 3.1% | RAM network inhibition [7] 1.99%

O=C(C1CC(=O)N(C2CCCC2)C1)N1CCN(c2ccc(F)cc2)CC1 (configuration not stated)
inactive: growth inhibition [1] -1.42% | growth inhibition [2] 1.6% | viability increase [3] 0.11% | viability [4] 94.3% | viability [5] 95.2% | inhibition [6] 1.39% | RAM network inhibition [7] 2.53%

CCOC(=O)N1CCC(N2Cc3cccc(C(=O)NCc4ccccn4)c3C2=O)CC1
inactive: growth inhibition [1] -4.83% | growth inhibition [2] 8.18% | viability increase [3] -5.24% | viability [4] 99.8% | viability [5] 102% | inhibition [6] 2.19% | RAM network inhibition [7] -1.14%

NC(=O)CC1NC(=O)c2ccccc21 (configuration not stated)
inactive: growth inhibition [1] -11.7% | growth inhibition [2] -6.05% | viability increase [3] 0.12% | viability [4] 91.7% | viability [5] 100% | inhibition [6] 1.28% | RAM network inhibition [7] 3.47%

COc1ccccc1C(=O)N(Cc1nc(-c2ccc(Cl)cc2)no1)C(C)C
inactive: growth inhibition [1] -17.9% | growth inhibition [2] -20.1% | viability increase [3] 1.78% | viability [4] 69% | viability [5] 71.3% | inhibition [6] 0.605% | RAM network inhibition [7] 6.95%

CCOC(=O)c1ccc(NC(=O)C(C)N2C(=O)c3ccccc3C2=O)cc1 (configuration not stated)
inactive: growth inhibition [1] -13.1% | growth inhibition [2] -21.9% | viability increase [3] 0.15% | viability [4] 104% | viability [5] 100% | inhibition [6] 0.645% | RAM network inhibition [7] 4.7%

COC(=O)CSC1=C(C#N)C(c2ccc(C(C)C)cc2)CC(=O)N1 (configuration not stated)
inactive: growth inhibition [1] -0.135% | growth inhibition [2] -3.29% | viability increase [3] 0.86% | viability [4] 89.8% | viability [5] 89.3% | inhibition [6] 3.04% | RAM network inhibition [7] 4.09%

CC(C)CC(NS(=O)(=O)c1ccc2c(c1)oc(=O)n2C)C(=O)NCc1cccnc1 (configuration not stated)
inactive: growth inhibition [1] -0.43% | growth inhibition [2] 15.8% | viability increase [3] -0.08% | viability [4] 112% | viability [5] 98.9% | inhibition [6] 1.82% | RAM network inhibition [7] 0.99%

CCc1ccccc1N1CC23C=CC(O2)C(C(=O)OCC(C)C)C3C1=O (configuration not stated)
inactive: growth inhibition [1] -14.3% | growth inhibition [2] -12.6% | viability increase [3] -0.48% | viability [4] 93.7% | viability [5] 89.6% | inhibition [6] 0.385% | RAM network inhibition [7] 0.42%

O=C(NCCc1ccc(Cl)cc1)c1cnc2n(c1=O)CCS2
inactive: growth inhibition [1] -1.75% | growth inhibition [2] -8.11% | viability increase [3] 3.85% | viability [4] 95% | viability [5] 92.1% | inhibition [6] 0.37% | RAM network inhibition [7] 9.74%

CCOC(=O)c1c(NC(C)=O)no[n+]1[O-]
inactive: growth inhibition [1] -14.2% | growth inhibition [2] -12.3% | viability increase [3] -2.24% | viability [4] 104% | viability [5] 97.1% | inhibition [6] 0.795% | RAM network inhibition [7] 5.03%

Source: PubChem BioAssay
